ChEMBL document CHEMBL3271979, “Inhibition of solid tumors by nitrosoureas. 1. Lewis lung carcinoma” (1977)
The source made the active and inactive calls. The rule behind the calls is not given here.

How the values were obtained:
[1] = Antitumor activity against mouse advanced Lewis lung carcinoma allografted in BDF1 mouse assessed as increase in host life span at 171 mg/kg, ip administered as single dose on 7th day post-tumor implantation; assay type: functional; details: route intraperitoneal
Method in brief: (§1)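 BDF1 mice (C57Blk/6 × DBA/2) implanted sc by trocar with about 40 mg Lewis lung tumor fragments from bacteriologically sterile donors. Advanced-disease groups held tumors of about 400 mg by day 6-7, sized by caliper (w = ab²/2). Single ip injection on day 7, in water or saline vehicle, at or below the LD10 in normal mice. Tumors measured at least twice weekly.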

[2] = Antitumor activity against mouse early Lewis lung carcinoma allografted in BDF1 mouse assessed as increase in host life span at 67 mg/kg, ip administered as single dose on 1 or 2 days post-tumor implantation; assay type: functional; details: route intraperitoneal
Method in brief: (§2)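 BDF1 mice (C57Blk/6 × DBA/2) implanted sc by trocar with ~40 mg Lewis lung tumor fragments from bacteriologically sterile donor tumors. Single ip dose on day 1 or 2, as a solution or suspension in water (CMC or gum acacia) or saline (HPC or Tween 80). Read-out is […]. Same-dose toxicity controls were run in nontumor-bearing mice.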

[3] = Antitumor activity against mouse early Lewis lung carcinoma allografted in BDF1 mouse assessed as time delay in tumor growth at 152 mg/kg, ip administered as single dose on 1 or 2 days post-tumor implantation; assay type: functional; details: route intraperitoneal
Method in brief: (§3)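 BDF1 mice (C57Blk/6 × DBA/2) implanted sc by trocar with ~40 mg Lewis lung tumor fragments from bacteriologically sterile donors. A single ip dose was given on day 1 or 2, as a solution or suspension in water or saline with suspending agent, at ≤0.5 ml. Tumors were measured by caliper at least twice weekly, with weight = ab²/2. Delay was taken as the days for the tumor to reach 1 g.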

Mus musculus [4] = assay: Antitumor activity against mouse advanced Lewis lung carcinoma allografted in ip dosed BDF1 mouse assessed as disease cure administered as single dose on day 6 or 7 post-tumor implantation; assay type: functional, organism-based
Method in brief: (§4)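 BDF1 mice (C57Blk/6 × DBA/2) implanted sc by trocar with Lewis lung tumor fragments of about 40 mg, taken only from bacteriologically sterile donor tumors. Mice bearing tumors of about 400 mg (day 6-7) were selected. Each received a single ip dose on day 7, at or below the LD10 in normal mice. Groups were of 10 mice. Tumor weight was taken from calipers as w = ab²/2, measured at least twice weekly. Matched non-tumor mice served as toxicity controls.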

[5] = Ratio of ED50 for antitumor activity against mouse L1210 cells allografted in ip dosed mouse to LD10 for mouse
[6] = Antitumor activity against mouse early Lewis lung carcinoma allografted in ip dosed BDF1 mouse assessed as disease cure administered as single dose on 1 or 2 days post-tumor implantation measured for 80 days post-drug treatment; assay type: functional
Method in brief: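 BDF1 mice implanted sc by trocar with ~40 mg Lewis lung fragments from sterile donor tumors. A single ip dose was given on day 1 or 2 after implant, in water or saline vehicle. Cures were scored in animals observed for at least 80 days after treatment. Drug-toxicity controls were matched non-tumor-bearing mice monitored for body weight and deaths.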

[7] = Antitumor activity against mouse early Lewis lung carcinoma allografted in BDF1 mouse assessed as increase in host life span at 152 mg/kg, ip administered as single dose on 1 or 2 days post-tumor implantation; assay type: functional; details: route intraperitoneal; method in brief: as §2
[8] = Antitumor activity against mouse early Lewis lung carcinoma allografted in BDF1 mouse assessed as time delay in tumor growth at 67 mg/kg, ip administered as single dose on 1 or 2 days post-tumor implantation; assay type: functional; details: route intraperitoneal; method in brief: as §3
[9] = Antitumor activity against mouse early Lewis lung carcinoma allografted in BDF1 mouse assessed as time delay in tumor growth at 99 mg/kg, ip administered as single dose on 1 or 2 days post-tumor implantation; assay type: functional; details: route intraperitoneal; method in brief: as §3
Mus musculus [10] = assay: Antitumor activity against mouse advanced Lewis lung carcinoma allografted in ip dosed BDF1 mouse assessed as complete regression of established tumor administered as single dose on day 6 or 7 post-tumor implantation; assay type: functional, organism-based; method in brief: as §4
[11] = Antitumor activity against mouse early Lewis lung carcinoma allografted in BDF1 mouse assessed as increase in host life span at 148 mg/kg, ip administered as single dose on 1 or 2 days post-tumor implantation; assay type: functional; details: route intraperitoneal; method in brief: as §2
[12] = Antitumor activity against mouse early Lewis lung carcinoma allografted in BDF1 mouse assessed as time delay in tumor growth at 148 mg/kg, ip administered as single dose on 1 or 2 days post-tumor implantation; assay type: functional; details: route intraperitoneal; method in brief: as §3
[13] = Antitumor activity against mouse early Lewis lung carcinoma allografted in BDF1 mouse assessed as increase in host life span at 99 mg/kg, ip administered as single dose on 1 or 2 days post-tumor implantation; assay type: functional; details: route intraperitoneal; method in brief: as §2
Mus musculus [14] = assay: Antitumor activity against mouse advanced Lewis lung carcinoma allografted in BDF1 mouse assessed as disease cure at 44 mg/kg, ip administered as single dose on 7th day post-tumor implantation measured for 80 days post-drug treatment; assay type: functional, organism-based; design: dose 44 mg/kg; method in brief: as §4
[15] = Antitumor activity against mouse advanced Lewis lung carcinoma allografted in BDF1 mouse assessed as increase in host life span at 44 mg/kg, ip administered as single dose on 7th day post-tumor implantation; assay type: functional; details: route intraperitoneal; method in brief: as §1
[16] = Antitumor activity against mouse early Lewis lung carcinoma allografted in BDF1 mouse assessed as increase in host life span at 24 mg/kg, ip administered as single dose on 1 or 2 days post-tumor implantation; assay type: functional; details: route intraperitoneal; method in brief: as §2
[17] = Antitumor activity against mouse early Lewis lung carcinoma allografted in BDF1 mouse assessed as time delay in tumor growth at 24 mg/kg, ip administered as single dose on 1 or 2 days post-tumor implantation; assay type: functional; details: route intraperitoneal; method in brief: as §3
[18] = Antitumor activity against mouse early Lewis lung carcinoma allografted in BDF1 mouse assessed as time delay in tumor growth at 36 mg/kg, ip administered as single dose on 1 or 2 days post-tumor implantation; assay type: functional; details: route intraperitoneal; method in brief: as §3
[19] = Antitumor activity against mouse advanced Lewis lung carcinoma allografted in BDF1 mouse assessed as increase in host life span at 36 mg/kg, ip administered as single dose on 7th day post-tumor implantation; assay type: functional; details: route intraperitoneal; method in brief: as §1
[20] = Antitumor activity against mouse early Lewis lung carcinoma allografted in BDF1 mouse assessed as increase in host life span at 36 mg/kg, ip administered as single dose on 1 or 2 days post-tumor implantation; assay type: functional; details: route intraperitoneal; method in brief: as §2

## O=NN(CCCl)C(=O)N[C@H]1CC[C@H](NC(=O)N(CCCl)N=O)CC1
[1]
  ILS at 171 mg/kg: 146%
[2]
  ILS at 67 mg/kg: 34%
[3]
  Time: 4 days
Mus musculus [4]
  Activity: Active
[5]
  Ratio: 0.3
[6]
  Activity: 10%
[7]
  ILS at 152 mg/kg: 41%
[8]
  Time: 2 days

## C[C@H]1CC[C@H](NC(=O)N(CCF)N=O)CC1
[9]
  Time: 2.6 days
Mus musculus [10]
  inhibition: Active
[11]
  ILS at 148 mg/kg: 0%
Mus musculus [4]
  Activity: inactive
[12]
  Time: 1.4 days
[13]
  ILS at 99 mg/kg: 34%
Mus musculus [14]
  Activity: inactive
[5]
  Ratio: 0.6
[6]
  Activity: 10%
[15]
  ILS at 44 mg/kg: 94%

## C[C@H]1CC[C@H](NC(=O)N(CCCl)N=O)CC1
[16]
  ILS at 24 mg/kg: 37%
[17]
  Time: 6.5 days
Mus musculus [4]
  Activity: Active
[18]
  Time: 14 days
[5]
  Ratio: 0.4
[6]
  Activity: >50%
[19]
  ILS at 36 mg/kg: 46%
[20]
  ILS at 36 mg/kg: 44%
